Measurements of several laboratories.
Each line is one published result; the experiments were not run side by side.

COc1cc2[nH]c(C)c(-c3ccc(N(C)C)cc3)c(=O)c2cc1Cl — EC50 (J774; cell growth or viability): > 29.2 µM
Cc1c2ccncc2c(C)c2c1[nH]c1ccccc12 — IC50 (KB; cell growth or viability, MTT; 72 h): 0.22 µg/mL
COC(=O)[C@H]1O[C@@H](O[C@H]2CC[C@]3(C)[C@H]4CC=C5[C@@H]6CC(C)(C)CC[C@]6(C(=O)O[C@@H]6O[C@H](CO)[C@@H](O)[C@H](O)[C@H]6O)CC[C@@]5(C)[C@]4(C)CC[C@H]3C2(C)C)[C@H](O)[C@@H](O)[C@@H]1O[C@@H]1O[C@@H](CO)[C@H](O)[C@H]1O — IC50 (human Neutrophil; elastase release, inhibitor): > 30 µM
COc1ccc2[nH]cc(CCNc3nccc(Nc4cccc5c4ccn5C)n3)c2c1 — IC50 (U-937; cell growth or viability, fluorescence; 72 h): 0.008 µM
COc1cccc2c1C(=O)c1c(O)c3c(c(O)c1C2=O)C[C@@](O)(C(=O)CO)C[C@@H]3O[C@H]1C[C@H](N)[C@H](O)[C@H](C)O1 — IC50 (KB; cell growth or viability; 48 h): 1.4 µg/mL
Cl.O[C@]12C=C(c3nccc4c3[nH]c3ccccc34)[C@@H]3CCN(CCCC/C=C\CC1)C[C@@]31C[C@@H]3/C=C\CCCCN3[C@H]12 — IC50 (KB; cell growth or viability, neutral red; 48 h): 0.38 µg/mL
O=C(O)c1cnn(-c2ccccc2)c1OCCCc1c[nH]c2ccccc12 — inhibition (HFF; cell growth or viability; 200 µM, 96 h): < 50%
N.N.[Cl][Pt][Cl] — IC50 (Hs 683; cell growth or viability, MTT): 1.12 µM
CCCCOC(=O)[C@H]1O[C@@H](O[C@H]2CC[C@]3(C)[C@H]4CC=C5[C@@H]6CC(C)(C)CC[C@]6(C(=O)O[C@@H]6O[C@H](CO)[C@@H](O)[C@H](O)[C@H]6O)CC[C@@]5(C)[C@]4(C)CC[C@H]3C2(C)C)[C@H](O[C@@H]2OC[C@@H](O)[C@H](O)[C@H]2O)[C@@H](O)[C@@H]1O — IC50 (human Neutrophil; elastase release, inhibitor): > 30 µM
CC1=CC(=O)c2c(O)cccc2C1=O — IC50 (NCI-H226; cell growth or viability, SRB): 3.03 µM
